In ChEMBL document CHEMBL4411293, “Development of alkyl glycerone phosphate synthase inhibitors: Structure-activity relationship and effects on ether lipids and epithelial-mesenchymal transition in cancer cells” (Eur J Med Chem, 2019):
Active and inactive are the calls of the source. The calls are words filed in the database; no cut-off is given here.

Experiments:
[1] = biological target: Alkyldihydroxyacetonephosphate synthase, peroxisomal (Homo sapiens) (UniProt O00116); assay: Binding affinity to AGPS (unknown origin) assessed as change in melting temperature at 180 uM by ThermoFAD assay
In short: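 ThermoFAD: 5 µM Cavia porcellus AGPS with 180 µM compound in 50 mM HEPES pH 7.5, 50 mM NaCl, 5% glycerol; heated 25–70 °C, FAD fluorescence read every 0.2 °C (excitation 485 nm) to give unfolding temperature shift; triplicate, SD within ±0.5 °C.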

[2] = biological target: Alkyldihydroxyacetonephosphate synthase, peroxisomal (Homo sapiens) (UniProt O00116); assay: Inhibition of AGPS (unknown origin) using palmitoyl-DHAP as substrate in presence of [1-14C]hexadecanol by radioactivity based enzymatic assay
[3] = system: PC-3; assay: Modulation of epithelial-mesenchymal transition in human PC3 cells assessed as upregulation of E-cadherin mRNA expression at 50 to 100 uM after 24 hrs by qRT-PCR analysis; format: functional, cell-based
In short: (§1)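 PC-3 and MDA-MB-231 cells in DMEM/10% FBS treated 24 h at 50 and 100 µM, DMSO vehicle as control; E-cadherin, Snail and MMP2 transcripts quantified by RT-PCR; mean of at least four independent experiments.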

[4] = system: MDA-MB-231; assay: Modulation of epithelial-mesenchymal transition in human MDA-MB-231 cells assessed as upregulation of E-cadherin mRNA expression at 50 to 100 uM after 24 hrs by qRT-PCR analysis; format: functional, cell-based; in short: as §1
[5] = system: PC-3; assay: Modulation of epithelial-mesenchymal transition in human PC3 cells assessed as down regulation of snail mRNA expression at 50 to 100 uM after 24 hrs by qRT-PCR analysis; format: functional, cell-based; in short: as §1
[6] = system: MDA-MB-231; assay: Modulation of epithelial-mesenchymal transition in human MDA-MB-231 cells assessed as down regulation of snail mRNA expression at 50 to 100 uM after 24 hrs by qRT-PCR analysis; format: functional, cell-based; in short: as §1
[7] = system: PC-3; assay: Modulation of epithelial-mesenchymal transition in human PC3 cells assessed as down regulation of MMP2 mRNA expression at 50 to 100 uM after 24 hrs by qRT-PCR analysis; format: functional, cell-based; in short: as §1
[8] = system: MDA-MB-231; assay: Modulation of epithelial-mesenchymal transition in human MDA-MB-231 cells assessed as down regulation of MMP2 mRNA expression at 50 to 100 uM after 24 hrs by qRT-PCR analysis; format: functional, cell-based; in short: as §1
[9] = Down regulation of phospholipids in human 231MFP cells at 500 uM after 24 hrs by LC-MS/MS analysis relative to control; format: functional
In short: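 231MFP cells kept serum-free 24 h, then treated 24 h at 500 µM versus DMSO; lipids extracted in chloroform/methanol/PBS (2:1:1) with C12:0 dodecylglycerol and pentadecanoic acid internal standards; reverse-phase C5 LC, ESI triple-quadrupole MS/MS with SRM quantitation; mean ± SD.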

[10] = Antimigratory activity in human 231MFP cells at 500 uM after 6 hrs by transwell assay relative to control; format: functional
In short: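 Transwell chambers coated with collagen; 231MFP cells preincubated with compound or DMSO vehicle before seeding into serum-free migration assay; migration rate read after 6 h versus vehicle control; mean ± SD, n = 3–4 per group.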

[11] = Cytotoxicity against human 231MFP cells assessed as cell survival at 500 uM after 24 hrs by MTS assay relative to control; format: cell-based; conditions: read-out: Activity
In short: (§2)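 231MFP cells preincubated with compound (500 µM) or DMSO, then seeded into serum-free survival assay; survival read after 24 and 48 h relative to matched DMSO controls.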

[12] = Cytotoxicity against human 231MFP cells assessed as cell survival at 500 uM after 48 hrs by MTS assay relative to control; format: cell-based; conditions: read-out: Activity; in short: as §2
[13] = Cytotoxicity against human MeT-5A cells at 100 uM after 24 hrs by MTS assay; format: cell-based
In short: (§3)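 Cells seeded at 20x10^3 per well; compound added 24 h later at 50, 100 or 250 µM; after further 24 h MTS reagent added and absorbance read at 490 nm; PC-3 and MDA-MB-231 in DMEM, MeT5A in M199, each with 10% FBS, 37 °C, 5% CO2; three independent experiments, 8 measurements total, mean ± SEM.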

[14] = Cytotoxicity against human MeT-5A cells at 250 uM after 24 hrs by MTS assay; format: cell-based; in short: as §3
[15] = system: PC-3; assay: Antiproliferative activity against human PC3 cells at 100 uM after 24 hrs by MTS assay; format: functional, cell-based; in short: as §3
[16] = system: MDA-MB-231; assay: Antiproliferative activity against human MDA-MB-231 cells at 100 uM after 24 hrs by MTS assay; format: functional, cell-based; in short: as §3
[17] = system: PC-3; assay: Antiproliferative activity against human PC3 cells at 250 uM after 24 hrs by MTS assay; format: functional, cell-based; in short: as §3
[18] = system: MDA-MB-231; assay: Antiproliferative activity against human MDA-MB-231 cells at 250 uM after 24 hrs by MTS assay; format: functional, cell-based; in short: as §3
[19] = system: MDA-MB-231; assay: Modulation of epithelial-mesenchymal transition in human MDA-MB-231 cells transfected with AGPS-siRNA assessed as upregulation of E-cadherin mRNA expression at 100 uM after 24 hrs by qRT-PCR analysis; format: functional, cell-based
In short: (§4)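 MDA-MB-231 cells transfected with AGPS siRNAs (100 pmol total, RNAiMAX) or scramble; 24 h later given compound at 100 µM final or DMSO without detaching, harvested 24 h after that; AGPS, E-cadherin, Snail and MMP2 transcripts by RT-PCR; mean of five independent experiments.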

[20] = system: MDA-MB-231; assay: Modulation of epithelial-mesenchymal transition in human MDA-MB-231 cells transfected with AGPS-siRNA assessed as down regulation of snail mRNA expression at 100 uM after 24 hrs by qRT-PCR analysis; format: functional, cell-based; in short: as §4
[21] = system: MDA-MB-231; assay: Modulation of epithelial-mesenchymal transition in human MDA-MB-231 cells transfected with AGPS-siRNA assessed as down regulation of MMP2 mRNA expression at 100 uM after 24 hrs by qRT-PCR analysis; format: functional, cell-based; in short: as §4
[22] = Antimigratory activity in human 231MFP cells at 500 uM after 8 hrs by transwell assay relative to control; format: functional
[23] = Reduction in cell survival in human 231MFP cells; format: functional
[24] = Reduction in cell migration rate in human 231MFP cells; format: functional; parameters: scale not given: the % may be the effect or the level left

Alkyldihydroxyacetonephosphate synthase, peroxisomal (Homo sapiens), sequence (O00116 whole entry): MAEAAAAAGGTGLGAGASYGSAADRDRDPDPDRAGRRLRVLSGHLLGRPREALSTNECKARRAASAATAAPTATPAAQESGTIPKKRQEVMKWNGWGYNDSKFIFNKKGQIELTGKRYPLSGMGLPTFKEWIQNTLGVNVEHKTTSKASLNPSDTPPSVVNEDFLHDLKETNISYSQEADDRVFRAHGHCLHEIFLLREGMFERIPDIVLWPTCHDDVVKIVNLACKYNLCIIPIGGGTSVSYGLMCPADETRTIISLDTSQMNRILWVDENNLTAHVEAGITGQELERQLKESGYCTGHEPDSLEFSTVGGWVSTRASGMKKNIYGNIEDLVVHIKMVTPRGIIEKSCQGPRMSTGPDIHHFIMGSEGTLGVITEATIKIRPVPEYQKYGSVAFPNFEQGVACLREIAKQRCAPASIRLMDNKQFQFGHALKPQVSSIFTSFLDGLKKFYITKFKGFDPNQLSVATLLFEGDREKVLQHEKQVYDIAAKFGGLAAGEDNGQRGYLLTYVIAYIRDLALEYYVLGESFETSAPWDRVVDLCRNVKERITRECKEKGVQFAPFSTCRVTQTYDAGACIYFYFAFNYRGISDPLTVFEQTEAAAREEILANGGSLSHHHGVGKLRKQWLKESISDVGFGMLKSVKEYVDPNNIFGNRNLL

## CC(CC(=O)NCc1ccc2[nH]c(=O)[nH]c2c1)c1ccccc1Cl (stereo unspecified)
[1]
  ΔTm: 3.5 °C

## C/C(=C\c1ccccc1F)C(=O)NCc1ccc2[nH]c(=O)[nH]c2c1
[1]
  ΔTm: 2 °C

## CC(CC(=O)NCc1ccc2[nH]c(=O)[nH]c2c1)c1cccc(F)c1 (stereo unspecified)
[1]
  ΔTm: 3 °C

## CC(CC(=O)NCc1ccc2[nH]cnc2c1)c1c(F)cccc1F (stereo unspecified)
[1]
  ΔTm: 0 °C
[2]
  inhibition: inactive
[3]
  Activity: inactive
[4]
  Activity: inactive
[5]
  Activity: inactive
[6]
  Activity: inactive
[7]
  Activity: inactive
[8]
  Activity: inactive

## CC(Cc1ccccc1F)C(=O)NCc1ccc2[nH]c(=O)[nH]c2c1 (stereo unspecified)
[1]
  ΔTm: 3 °C

## CCC(CC(=O)NCc1ccc2[nH]c(=O)[nH]c2c1)c1ccccc1F (stereo unspecified)
[1]
  ΔTm: 1 °C

## O=C(/C=C/c1ccccc1F)NCc1ccc2[nH]c(=O)[nH]c2c1
[1]
  ΔTm: 0 °C

## C/C(=C\C(=O)NCc1ccc2[nH]c(=O)[nH]c2c1)c1ccccc1F
[1]
  ΔTm: 0 °C

## Cc1ccccc1C(C)CC(=O)NCc1ccc2[nH]c(=O)[nH]c2c1 (stereo unspecified)
[1]
  ΔTm: 3 °C

## CC(CC(=O)NCc1ccc2[nH]c(=O)[nH]c2c1)c1c(F)cccc1F (single isomer, unassigned; (+))
[1]
  ΔTm: 6 °C

## CC(CC(=O)NCc1ccc2[nH]c(=O)[nH]c2c1)c1ccc(F)cc1 (stereo unspecified)
[1]
  ΔTm: 4 °C

## CC(C(=O)NCc1ccc2[nH]c(=O)[nH]c2c1)c1c(F)cccc1F (stereo unspecified)
[1]
  ΔTm: 1 °C
[2]
  inhibition: inactive

## CC(CC(=O)NCc1ccc2[nH]c(=O)[nH]c2c1)c1ccccc1Br (stereo unspecified)
[1]
  ΔTm: 3.5 °C

## CC(CC(=O)NCc1ccc2[nH]c(=O)[nH]c2c1)c1ccccc1 (stereo unspecified)
[1]
  ΔTm: 1.5 °C

## CC(CC(=O)NCc1ccc2[nH]c(=O)[nH]c2c1)c1c(F)cccc1F (stereo in doubt; 2i) [listing 1 of 2 here]
[9]
  Activity: 50 - 70%
[10]
  Activity: 78%
[11]
  viability at 24 h, 500 µM: 44%
[12]
  viability at 48 h, 500 µM: 57%
[13]
  Activity: Non-Toxic
[14]
  Activity: Non-Toxic

## CC(CC(=O)NCc1ccc2[nH]c(=O)[nH]c2c1)c1c(F)cccc1F (stereo in doubt; 2i) [listing 2 of 2 here]
[1]
  ΔTm: 5 °C
[2]
  inhibition: Active
[15]
  Activity: inactive
[16]
  Activity: inactive
[17]
  Activity: Active
[18]
  Activity: Active
[3]
  Activity: Active
[4]
  Activity: Active
[5]
  Activity: Active
[6]
  Activity: Active
[7]
  Activity: Active
[8]
  Activity: Active
[19]
  Activity: Active
[20]
  Activity: Active
[21]
  Activity: Active

## CC(CC(=O)NCc1ccc2ncc(=O)[nH]c2c1)c1c(F)cccc1F (stereo unspecified)
[1]
  ΔTm: 0 °C

## CC(CC(=O)Nc1ccc2[nH]c(=O)[nH]c2c1)c1c(F)cccc1F (stereo unspecified)
[1]
  ΔTm: 0 °C

## O=C(CCc1ccccc1F)NCc1ccc2[nH]c(=O)[nH]c2c1
[1]
  ΔTm: 0 °C

## COc1ccccc1C(C)CC(=O)NCc1ccc2[nH]c(=O)[nH]c2c1 (stereo unspecified)
[1]
  ΔTm: 0 °C

## CC(CC(=O)NCc1ccc2[nH]c(=O)[nH]c2c1)c1ccccc1F (stereo unspecified)
[1]
  ΔTm: 3.5 °C
[22]
  Activity: 48%
[3]
  Activity: Active
[4]
  Activity: Active
[5]
  Activity: Active
[6]
  Activity: Active
[7]
  Activity: Active
[8]
  Activity: Active
[23]
  Activity: 50%
[24]
  Activity: 48%

## CC(CC(=O)NCc1ccc2[nH]c(=O)[nH]c2c1)c1ccc(F)cc1F (stereo unspecified)
[1]
  ΔTm: 3.5 °C

## C[C@H](CC(=O)NCc1ccc2[nH]c(=O)[nH]c2c1)c1c(F)cccc1F
[1]
  ΔTm: 3 °C

## O=C(CC(c1ccccc1)c1ccccc1F)NCc1ccc2[nH]c(=O)[nH]c2c1 (stereo unspecified)
[1]
  ΔTm: 0 °C
[2]
  inhibition: inactive
